Source: ChEMBL document CHEMBL3286178, “Cell membrane mediated (-)-epicatechin effects on upstream endothelial cell signaling: evidence for a surface receptor” (Bioorg Med Chem Lett, 2014)
Each block holds one molecule with its values, some of them ahead of it. Calls of active or inactive are those of the source. No cut-off for these calls is given here.

Tests used:
[1] = biological target: T1, Nitric oxide synthase 3 (Homo sapiens) (UniProt P29474); test: Induction of eNOS activation in calcium free HCAEC assessed as phosphorylation at serine 1177 at 100 nM after 10 mins incubation
T1 sequence (whole entry): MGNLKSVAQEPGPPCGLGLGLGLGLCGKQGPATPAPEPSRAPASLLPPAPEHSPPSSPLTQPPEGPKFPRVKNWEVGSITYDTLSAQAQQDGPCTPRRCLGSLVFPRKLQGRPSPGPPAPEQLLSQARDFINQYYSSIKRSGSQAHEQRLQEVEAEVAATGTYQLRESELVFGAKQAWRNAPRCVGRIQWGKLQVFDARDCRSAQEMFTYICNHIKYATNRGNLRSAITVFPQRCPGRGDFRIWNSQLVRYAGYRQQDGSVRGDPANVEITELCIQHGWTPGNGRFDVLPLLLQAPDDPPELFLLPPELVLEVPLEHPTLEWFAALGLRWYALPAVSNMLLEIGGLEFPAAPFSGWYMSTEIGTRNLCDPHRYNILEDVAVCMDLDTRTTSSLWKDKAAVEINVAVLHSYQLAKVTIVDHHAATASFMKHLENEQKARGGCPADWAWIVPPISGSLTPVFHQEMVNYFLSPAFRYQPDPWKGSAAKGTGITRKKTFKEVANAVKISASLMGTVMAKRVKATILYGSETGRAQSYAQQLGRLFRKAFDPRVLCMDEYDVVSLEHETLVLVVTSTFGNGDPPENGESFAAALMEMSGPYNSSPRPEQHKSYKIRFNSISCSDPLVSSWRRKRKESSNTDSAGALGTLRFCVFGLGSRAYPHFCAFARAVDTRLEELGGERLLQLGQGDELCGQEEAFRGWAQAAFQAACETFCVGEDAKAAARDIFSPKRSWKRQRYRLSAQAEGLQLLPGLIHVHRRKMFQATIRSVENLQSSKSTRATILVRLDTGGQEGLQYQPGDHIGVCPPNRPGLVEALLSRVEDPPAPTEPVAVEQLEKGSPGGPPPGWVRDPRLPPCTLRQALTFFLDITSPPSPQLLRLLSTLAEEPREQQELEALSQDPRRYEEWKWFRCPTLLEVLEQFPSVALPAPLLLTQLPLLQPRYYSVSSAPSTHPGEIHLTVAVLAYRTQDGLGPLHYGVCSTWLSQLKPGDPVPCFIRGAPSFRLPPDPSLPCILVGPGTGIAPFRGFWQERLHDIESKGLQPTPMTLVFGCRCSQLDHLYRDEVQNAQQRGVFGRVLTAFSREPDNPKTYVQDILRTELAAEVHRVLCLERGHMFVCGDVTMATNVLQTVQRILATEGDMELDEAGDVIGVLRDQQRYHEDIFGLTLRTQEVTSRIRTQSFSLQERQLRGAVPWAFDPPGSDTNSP
Outline: (§1)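 Ca2+-free human coronary artery endothelial cells treated 10 min with 100 nM free or dextran-conjugated compound (conjugate dose expressed as equivalent bound compound); phospho-PI3K, phospho-PDK1, phospho-AKT, phospho-eNOS (Ser1177, Ser615) and PIP3 assessed, with or without PI3K inhibitor wortmannin; Western blots representative of three independent experiments.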

[2] = biological target: T1, Nitric oxide synthase 3 (Homo sapiens); test: Induction of eNOS activation in calcium free HCAEC assessed as phosphorylation at serine 1177 at 100 nM after 10 mins incubation in presence of wortmannin; outline: as §1
[3] = biological target: T1, Nitric oxide synthase 3 (Homo sapiens); test: Induction of eNOS activation in calcium free HCAEC assessed as phosphorylation at serine 615 at 100 nM after 10 mins incubation; outline: as §1
Homo sapiens [4] = species on record: Homo sapiens; test: Induction of PIP3 level in calcium free HCAEC at 100 nM after 10 mins incubation by Western blot analysis in presence of wortmannin; type: functional; outline: as §1
Homo sapiens [5] = species on record: Homo sapiens; test: Induction of PIP3 level in calcium free HCAEC at 100 nM after 10 mins incubation by Western blot analysis; type: functional; outline: as §1
brain = test: Binding affinity to rat brain cell membrane at 10 uM
Homo sapiens [6] = species on record: Homo sapiens; test: Induction of PI3K in calcium free HCAEC assessed as PDK1 phosphorylation at 100 nM after 10 mins incubation by Western blot analysis in presence of wortmannin; outline: as §1
Homo sapiens [7] = species on record: Homo sapiens; test: Induction of PI3K in calcium free HCAEC assessed as Akt phosphorylation at 100 nM after 10 mins incubation by Western blot analysis in presence of wortmannin; outline: as §1
Homo sapiens [8] = species on record: Homo sapiens; test: Induction of PI3K phosphorylation in calcium free HCAEC at 100 nM after 10 mins incubation by Western blot analysis in presence of wortmannin; outline: as §1
Homo sapiens [9] = species on record: Homo sapiens; test: Induction of PI3K in calcium free HCAEC assessed as PDK1 phosphorylation at 100 nM after 10 mins incubation by Western blot analysis; outline: as §1
Homo sapiens [10] = species on record: Homo sapiens; test: Induction of PI3K in calcium free HCAEC assessed as Akt phosphorylation at 100 nM after 10 mins incubation by Western blot analysis; outline: as §1
[11] = biological target: T1, Nitric oxide synthase 3 (Homo sapiens); test: Induction of eNOS activation in calcium free HCAEC assessed as phosphorylation at serine 615 at 100 nM after 10 mins incubation in presence of wortmannin; outline: as §1
Homo sapiens [12] = species on record: Homo sapiens; test: Effect on eNOS phosphorylation at Thr 495 in calcium free HCAEC at 100 nM after 10 mins incubation; type: functional
Homo sapiens [13] = species on record: Homo sapiens; test: Induction of PI3K phosphorylation in calcium free HCAEC at 100 nM after 10 mins incubation by Western blot analysis; outline: as §1
[14] = Binding affinity to rat brain cell membrane; type: cell membranes

Activity [1]: Active
Activity [2]: inactive
Activity [3]: Active
Activity (Homo sapiens [6]): inactive
Activity (Homo sapiens [7]): inactive
Activity (Homo sapiens [8]): inactive
Activity (Homo sapiens [9]): Active
Activity (Homo sapiens [10]): Active
Activity [11]: inactive
Activity (Homo sapiens [13]): Active
SMILES: Oc1cc(O)c2c(c1)O[C@H](c1ccc(O)c(O)c1)[C@H](O)C2
Activity (Homo sapiens [4]): inactive
Activity (Homo sapiens [5]): Active
Activity (brain): inactive
Activity (Homo sapiens [12]): inactive

SMILES: O=C(O[C@@H]1Cc2c(O)cc(O)cc2O[C@@H]1c1cc(O)c(O)c(O)c1)c1cc(O)c(O)c(O)c1 [EPIGALOCATECHIN GALLATE]
Ki [14]: 25 nM

SMILES: O=C(O[C@@H]1Cc2c(O)cc(O)cc2O[C@@H]1c1ccc(O)c(O)c1)c1cc(O)c(O)c(O)c1 [EPICATECHIN GALLATE]
Ki [14]: 25 nM

SMILES: Oc1ccc(/C=C/c2cc(O)cc(O)c2)cc1 [RESVERATROL]
Ki [14]: 102 nM
